Results: ChEMBL document CHEMBL4033651, “Exploration of flexible phenylpropylurea scaffold as novel cardiac myosin activators for the treatment of systolic heart failure” (Eur J Med Chem, 2017)

Assays:
Rattus norvegicus [1] = assay: Positive inotropic activity in Sprague-Dawley rat heart assessed as fractional shortening at 4 ug/kg/min for 3 mins by echocardiographic analysis (reference value: 38.60 to 55.81%); assay type: functional
Procedure, shortened: (§1)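 Seven-week-old male Sprague-Dawley rats under 1.5 % isoflurane via nosecone. Drug given through a right internal jugular vein central line. Left ventricular fractional shortening and ejection fraction measured by echocardiography with and without sample, expressed as % increase.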

Bos taurus = organism: Bos taurus; assay: Activation of actin-stimulated bovine cardiac myosin S1 fragment ATPase activity in sarcomere at 10 uM after 10 mins by spectrophotometric analysis
Procedure, shortened: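 Bovine cardiac S1 myosin with actin thin filament complex at pCa 6.5, in 20 mM Tris HCl pH 7.5, 15 mM KCl, 6 mM MgCl2, 1 mM ATP. Compound at 10 μM, 10 min at room temperature. Stopped with Cytophos reagent; liberated phosphate read at 650 nm. % activity calculated relative to DMSO negative control, blank-corrected.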

Rattus norvegicus [2] = assay: Positive inotropic activity in Sprague-Dawley rat heart assessed as left ventricle fractional shortening at 2 to 16 ug/kg/min for 3 mins by echocardiographic analysis; assay type: functional; procedure, shortened: as §1
Rattus norvegicus [3] = assay: Positive inotropic activity in Sprague-Dawley rat heart assessed as ejection fraction at 2 to 16 ug/kg/min for 3 mins by echocardiographic analysis; assay type: functional; procedure, shortened: as §1
Oryctolagus cuniculus = organism: Oryctolagus cuniculus; assay: Activation of actin-stimulated rabbit psoas skeletal muscle myosin S1 fragment ATPase activity at 100 uM after 10 mins by spectrophotometric analysis
Procedure, shortened: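 Rabbit skeletal S1 myosin with actin thin filament complex at pCa 6.5, in 20 mM Tris HCl pH 7.5, 15 mM KCl, 6 mM MgCl2, 1 mM ATP. Compound at single 100 uM dose, 10 min at room temperature. Cytophos stop; phosphate read at 650 nm. % activity versus blank-corrected DMSO control.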

Gallus gallus = organism: Gallus gallus; assay: Activation of actin-stimulated chicken gizzard smooth muscle myosin S1 fragment ATPase activity at 100 uM after 10 mins by spectrophotometric analysis
Procedure, shortened: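 Chicken gizzard smooth muscle S1 myosin with actin plus tropomyosin at pCa 6.5, in 20 mM Tris HCl pH 7.5, 15 mM KCl, 6 mM MgCl2, 1 mM ATP. Compound at single 100 uM dose, 10 min at room temperature. Cytophos stop; phosphate read at 650 nm. % activity versus blank-corrected DMSO control.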

Rattus norvegicus [4] = assay: Positive inotropic activity in Sprague-Dawley rat heart assessed as heart rate at 8 ug/kg/min for 3 mins by echocardiographic analysis (reference value: 281 to 347 bpm); assay type: functional
Rattus norvegicus [5] = assay: Positive inotropic activity in Sprague-Dawley rat heart assessed as heart rate at 16 ug/kg/min for 3 mins by echocardiographic analysis (reference value: 281 to 347 bpm); assay type: functional
Rattus norvegicus [6] = assay: Positive inotropic activity in Sprague-Dawley rat heart assessed as left ventricular internal diameter end systole at 4 ug/kg/min for 3 mins by echocardiographic analysis (reference value: 2.50 to 4.78 mm); assay type: functional
Procedure, shortened: (§2)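 Male Sprague-Dawley rats, seven weeks old, anaesthetised with 1.5 % isoflurane given by nosecone. Compound infused through the right internal jugular vein, used as a central venous line. Left ventricular dimensions measured by echocardiography.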

Rattus norvegicus [7] = assay: Positive inotropic activity in Sprague-Dawley rat heart assessed as left ventricular internal diameter end systole at 8 ug/kg/min for 3 mins by echocardiographic analysis (reference value: 2.50 to 4.78 mm); assay type: functional; procedure, shortened: as §2
Rattus norvegicus [8] = assay: Positive inotropic activity in Sprague-Dawley rat heart assessed as left ventricular internal diameter end diastole at 8 ug/kg/min for 3 mins by echocardiographic analysis (reference value: 5.66 to 7.80 mm); assay type: functional; procedure, shortened: as §2
Rattus norvegicus [9] = assay: Positive inotropic activity in Sprague-Dawley rat heart assessed as left ventricular internal diameter end diastole at 16 ug/kg/min for 3 mins by echocardiographic analysis (reference value: 5.66 to 7.80 mm); assay type: functional
Rattus norvegicus [10] = assay: Positive inotropic activity in Sprague-Dawley rat heart assessed as left ventricular posterior wall thickness end systole at 4 ug/kg/min for 3 mins by echocardiographic analysis (reference value: 2.07 to 2.46 mm); assay type: functional; procedure, shortened: as §2
Rattus norvegicus [11] = assay: Positive inotropic activity in Sprague-Dawley rat heart assessed as left ventricular posterior wall thickness end systole at 8 ug/kg/min for 3 mins by echocardiographic analysis (reference value: 2.07 to 2.46 mm); assay type: functional; procedure, shortened: as §2
Rattus norvegicus [12] = assay: Positive inotropic activity in Sprague-Dawley rat heart assessed as left ventricular posterior wall thickness end diastole at 4 ug/kg/min for 3 mins by echocardiographic analysis (reference value: 0.88 to 1.54 mm); assay type: functional; procedure, shortened: as §2
Rattus norvegicus [13] = assay: Positive inotropic activity in Sprague-Dawley rat heart assessed as left ventricular posterior wall thickness end diastole at 8 ug/kg/min for 3 mins by echocardiographic analysis (reference value: 0.88 to 1.54 mm); assay type: functional; procedure, shortened: as §2
Rattus norvegicus [14] = assay: Positive inotropic activity in Sprague-Dawley rat heart assessed as left ventricular posterior wall thickness end diastole at 16 ug/kg/min for 3 mins by echocardiographic analysis (reference value: 0.88 to 1.54 mm); assay type: functional; procedure, shortened: as §2
Rattus norvegicus [15] = assay: Positive inotropic activity in Sprague-Dawley rat heart assessed as ejection fraction at 8 ug/kg/min for 3 mins by echocardiographic analysis (reference value: 67.16 to 85.81%); assay type: functional; procedure, shortened: as §1
Rattus norvegicus [16] = assay: Positive inotropic activity in Sprague-Dawley rat heart assessed as ejection fraction at 16 ug/kg/min for 3 mins by echocardiographic analysis (reference value: 67.16 to 85.81%); assay type: functional; procedure, shortened: as §1
Rattus norvegicus [17] = assay: Positive inotropic activity in Sprague-Dawley rat heart assessed as fractional shortening at 8 ug/kg/min for 3 mins by echocardiographic analysis (reference value: 38.60 to 55.81%); assay type: functional; procedure, shortened: as §1
Rattus norvegicus [18] = assay: Positive inotropic activity in Sprague-Dawley rat heart assessed as fractional shortening at 16 ug/kg/min for 3 mins by echocardiographic analysis (reference value: 38.60 to 55.81%); assay type: functional; procedure, shortened: as §1
Rattus norvegicus [19] = assay: Effect on hemodynamic parameters in Sprague-Dawley rat heart assessed as end-systolic pressure at 8 ug/kg/min (reference value: 87.48 to 97.85 mmHg); assay type: functional
Rattus norvegicus [20] = assay: Effect on hemodynamic parameters in Sprague-Dawley rat heart assessed as end-systolic pressure at 16 ug/kg/min (reference value: 87.48 to 97.85 mmHg); assay type: functional
Rattus norvegicus [21] = assay: Effect on hemodynamic parameters in Sprague-Dawley rat heart assessed as end-diastolic pressure at 8 ug/kg/min (reference value: 7.68 to 9.83 mmHg); assay type: functional
Rattus norvegicus [22] = assay: Effect on hemodynamic parameters in Sprague-Dawley rat heart assessed as end-diastolic pressure at 16 ug/kg/min (reference value: 7.68 to 9.64 mmHg); assay type: functional
Rattus norvegicus [23] = assay: Effect on hemodynamic parameters in Sprague-Dawley rat heart assessed as dPdT max at 16 ug/kg/min (reference value: 4162 to 5214 mmHg/s); assay type: functional
Rattus norvegicus [24] = assay: Effect on hemodynamic parameters in Sprague-Dawley rat heart assessed as dPdT min at 16 ug/kg/min (reference value: -5462 to -4611 mmHg/s); assay type: functional
Rattus norvegicus [25] = assay: Effect on hemodynamic parameters in Sprague-Dawley rat heart assessed as heart rate at 8 ug/kg/min (reference value: 260 to 322 bpm); assay type: functional
Rattus norvegicus [26] = assay: Effect on hemodynamic parameters in Sprague-Dawley rat heart assessed as heart rate at 16 ug/kg/min (reference value: 274 to 322 bpm); assay type: functional

| Compound | Activity (Rattus norvegicus [1]) [%] | Activity (Bos taurus) [%] | Activity (Rattus norvegicus [2]) [%] | Activity (Rattus norvegicus [3]) [%] | Activity (Oryctolagus cuniculus) [%] | Activity (Gallus gallus) [%] | Activity (Rattus norvegicus [4]) [bpm] | Activity (Rattus norvegicus [5]) [bpm] | Activity (Rattus norvegicus [6]) [mm] | Activity (Rattus norvegicus [7]) [mm] | Activity (Rattus norvegicus [8]) [mm] | Activity (Rattus norvegicus [9]) [mm] | Activity (Rattus norvegicus [10]) [mm] | Activity (Rattus norvegicus [11]) [mm] | Activity (Rattus norvegicus [12]) [mm] | Activity (Rattus norvegicus [13]) [mm] | Activity (Rattus norvegicus [14]) [mm] | Activity (Rattus norvegicus [15]) [%] | Activity (Rattus norvegicus [16]) [%] | Activity (Rattus norvegicus [17]) [%] | further results |
| --- | --- | --- | --- | --- | --- | --- | --- | --- | --- | --- | --- | --- | --- | --- | --- | --- | --- | --- | --- | --- | --- |
| COC(=O)N1CCN(Cc2cccc(NC(=O)Nc3ccc(C)nc3)c2F)CC1 [OMECAMTIV MECARBIL] | 58.9 | 58 | 20.32 | 13.35 | 2.8 | -5.5 | 370 | 367 | 2.63 | 2.33 | 5.97 | 6.5 | 2.81 | 2.68 | 1.36 | 1.23 | 1.36 | 89.52 | 89.17 | 61.03 | Activity (Rattus norvegicus [18]): 60.81%; Activity (Rattus norvegicus [19]): 104.3 mmHg; Activity (Rattus norvegicus [20]): 108.91 mmHg; Activity (Rattus norvegicus [21]): 6.21 mmHg; Activity (Rattus norvegicus [22]): 6.46 mmHg; Activity (Rattus norvegicus [23]): 6867 mmHg/s; Activity (Rattus norvegicus [24]): -6342 mmHg/s; Activity (Rattus norvegicus [25]): 292 bpm; Activity (Rattus norvegicus [26]): 297 bpm |
| O=C(NCCCc1ccccc1)NCc1ccccc1 | 45.67 | 53.3 | 30.04 | 18.27 | 1.4 | -3.7 | 412 | 412 | 3.03 | 1.58 | 5.97 | 5.57 | 2.24 | 2.68 | 1.62 | 1.49 | 1.71 | 96.1 | 95.44 | 73.53 | Activity (Rattus norvegicus [18]): 71.65%; Activity (Rattus norvegicus [19]): 96.04 mmHg; Activity (Rattus norvegicus [20]): 94.26 mmHg; Activity (Rattus norvegicus [21]): 10.71 mmHg; Activity (Rattus norvegicus [22]): 11.33 mmHg; Activity (Rattus norvegicus [23]): 4740 mmHg/s; Activity (Rattus norvegicus [24]): -5405 mmHg/s; Activity (Rattus norvegicus [25]): 271 bpm; Activity (Rattus norvegicus [26]): 272 bpm |
